Results from different studies.
Protocols differ between the studies behind these lines.
Target: Aurora kinase A (AURKA, Homo sapiens, UniProt O14965)
One construct used (O14965 1-403): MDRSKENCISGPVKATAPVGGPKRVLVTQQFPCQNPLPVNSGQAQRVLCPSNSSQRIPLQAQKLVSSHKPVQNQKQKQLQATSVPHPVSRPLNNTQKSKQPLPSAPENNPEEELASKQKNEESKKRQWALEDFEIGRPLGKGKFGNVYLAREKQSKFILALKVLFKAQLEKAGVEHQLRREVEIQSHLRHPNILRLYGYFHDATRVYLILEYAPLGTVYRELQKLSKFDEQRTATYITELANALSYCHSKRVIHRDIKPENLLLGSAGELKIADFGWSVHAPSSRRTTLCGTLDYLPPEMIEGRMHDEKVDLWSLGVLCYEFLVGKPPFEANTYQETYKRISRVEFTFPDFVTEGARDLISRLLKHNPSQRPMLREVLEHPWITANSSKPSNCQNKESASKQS

| Structure (SMILES) | observed | action | technique | tested at | measurement | result |
| --- | --- | --- | --- | --- | --- | --- |
| Cc1ccc(C(=O)Nc2ccc(CN3CCN(C)CC3)c(C(F)(F)F)c2)cc1C#Cc1cnc2cccnn12 | enzyme activity | inhibitor | – | 23.5 nM | remaining activity | 97% |
| COc1cc(Nc2cnc(C#N)c(O[C@H](C)CN(C)C)n2)ncc1-c1cnn(C)c1 | enzyme activity | inhibitor | radiometric | 1 µM | remaining activity | 84% |
| O=C(Nc1cnn(-c2csc(C(=O)NC3COC3)c2)c1)Nc1c(F)cccc1Cl | enzyme activity | inhibitor | – | 5 µM | remaining activity | 83.1% |
| Cn1c(=O)n(-c2ccc(C(C)(C)C#N)cc2)c2c3cc(-c4cnc5ccccc5c4)ccc3ncc21 | enzyme activity | inhibitor | – | 10 µM | remaining activity | 104% |
| CC(C)c1ccc(NC(=O)c2cccs2)c(-c2nc3ccccc3[nH]c2=O)c1 | enzyme activity | inhibitor | – | 1 µM | activity vs control | 83% |
| COc1cc(-c2cn(C3CCc4c(F)cccc4N(CC(F)(F)F)C3=O)nn2)ccc1-n1cnc(C)c1 (centres unmarked) | cell-free assay | – | competition with immobilised ligand | 1 µM | remaining binding | 100% |
| Cc1[nH]c(/C=C2\C(=O)Nc3ccc(F)cc32)c(C)c1C(=O)N[C@H]1CCN(C(=O)N(C)C)C1 | enzyme activity | inhibitor | – | 0.1 µM | remaining activity | 82% |
| CCN(CC)CCNC(=O)c1c(C)[nH]c(/C=C2\C(=O)Nc3ccc(F)cc32)c1C | enzyme activity | inhibitor | – | 0.3 µM | inhibition | 28% |
| COc1cc2ncnc(Nc3ccc(Oc4ccccc4)c(C)c3C)c2cc1OC | enzyme activity | inhibitor | – | 1 µM | inhibition | 13% |
| Cc1ccc(NC(=O)c2ccc(C)c(C(F)(F)F)c2)cc1C#Cc1nn(C2CCC(O)CC2)c2ncnc(N)c12 (centres unmarked) | cell-free assay | – | – | 10 µM | remaining signal | 64% |
| CCN(CC)CCNC(=O)c1c(C)[nH]c(/C=C2\C(=O)Nc3ccc(F)cc32)c1C | enzyme activity | inhibitor | – | 1 µM | remaining activity | 43% |
| N#CCCc1ccc2c(c1)-c1[nH]c3ccc([N+](=O)[O-])cc3c1CC(=O)N2 | cell-free assay | – | – | 0.5 µM | remaining signal | 78.7% |
| FC(F)c1nc2ccccc2n1-c1nc(N2CCOCC2)nc(N2CCOCC2)n1 | enzyme activity | inhibitor | – | 10 µM | remaining activity | 99% |
| Cc1cc(NC(=O)c2cccc3cc(-c4cccc5[nH]nc(N)c45)ccc23)ccc1F | enzyme activity | inhibitor | – | 0.1 µM | activity vs control | 95% |
| CNc1cccc2cc(C(=O)Nc3ccc(C(=O)O)cc3)c(=O)[nH]c12 | enzyme activity | inhibitor | – | 10 µM | inhibition | 16% |
| CNC(=O)c1cc(Oc2ccc(NC(=O)Nc3ccc(Cl)c(C(F)(F)F)c3)cc2)ccn1 | enzyme activity | inhibitor | – | 0.3 µM | inhibition | 16% |

| Structure (SMILES) | observed | action | technique | tested at | measurement | result |
| --- | --- | --- | --- | --- | --- | --- |
| CC(C)(O)c1cncc(-c2nc3ccc(F)cc3n2C2CC2)c1 | cell-free assay | – | competition with immobilised ligand | 1 µM | remaining binding | 94% |
| C[C@@H]1CCN(C(=O)CC#N)C[C@@H]1N(C)c1ncnc2[nH]ccc12 | cell-free assay | inhibitor | – | 0.5 µM | remaining signal | 84.1% |
| CCCOc1ccc(OC)c(F)c1C(=O)c1ccc(C(=O)N[C@@H]2CNC[C@H]2NC(=O)c2ccc3[nH]ncc3c2)cc1 | enzyme activity | inhibitor | – | 10 µM | remaining activity | 33% |
| Cc1cc(NC(=O)c2cccc(S(F)(F)(F)(F)F)c2)cc(-n2ccn3nc(-c4cccnc4)cc23)c1 | cell-free assay | – | competition with immobilised ligand | 1 µM | remaining binding | 84.9% |
| Cc1sc(C(=O)NC2COC2)cc1-n1cc(NC(=O)Nc2c(F)cccc2Cl)cn1 | enzyme activity | inhibitor | – | 10 µM | remaining activity | 88.4% |
| CCC(=N\O)/C(C)=C/c1ccc(F)cc1 | cell-free assay | – | competition with immobilised ligand | 1 µM | remaining binding | 100% |
| O=C(CSc1nc2nccnc2c(=O)n1CCc1ccccc1)Nc1nccs1 | enzyme activity | inhibitor | – | 10 µM | inhibition | 1% |
| Cc1ccc(C(=O)NCc2ccsc2)cc1C#Cc1cn(C(C)C)c2ncnc(N)c12 | enzyme activity | inhibitor | – | 1 µM | activity vs control | 50% |
| Cc1c(NC(=O)c2cc(C(N)=O)nc3cc(F)ccc23)c(C(F)(F)F)nn1Cc1ccc(C#N)cc1 | cell-free assay | – | competition with immobilised ligand | 1 µM | remaining binding | 89% |
| Nc1ncnc2occ(-c3ccc(NC(=O)Nc4cc(C(F)(F)F)ccc4F)cc3)c12 | enzyme activity | inhibitor | – | 20 µM | remaining activity | 0.1% |
| O=C(Nc1cnc(Oc2ccc(F)cc2)nc1)N1CCc2ncccc2[C@@H]1c1ccc(F)cc1 | cell-free assay | – | competition with immobilised ligand | 1 µM | remaining binding | 100% |
| COc1cc(Cl)c(C(=O)N[C@@H](CN[C@H]2CC[C@@H](N)CC2)Cc2ccc(C#N)cc2)cc1-c1ccc(CN[C@H](C)c2ccc(C)cc2)o1 | enzyme activity | inhibitor | – | 1 µM | remaining activity | 98% |
| Cc1nc(Cc2cccc(C(F)(F)F)c2)sc1-c1ccc(C(N)=O)nc1 | cell-free assay | – | competition with immobilised ligand | 1 µM | remaining binding | 100% |
| Cc1ccc(Nc2nccc(N(C)c3ccc4c(C)n(C)nc4c3)n2)cc1S(N)(=O)=O | enzyme activity | inhibitor | – | 0.3 µM | inhibition | 73% |
| CC1=C(C#N)C(c2ccc3c(c2)c(NC(=O)c2ccccc2C)nn3C)C(C#N)=C(C)N1 | cell-free assay | – | competition with immobilised ligand | 1 µM | remaining binding | 61% |
| CC(C)(C)c1nc2c(s1)c1nc(N)ncc1c1ccc(NS(=O)(=O)c3c(F)cccc3F)c(F)c12 | enzyme activity | inhibitor | radiometric | 1 µM | remaining activity | 103% |
